Measured values from different studies.
Each line is one published result; the experiments were not run side by side.
Target: Dual serine/threonine and tyrosine protein kinase (DSTYK, Homo sapiens, UniProt Q6XUX3)
Residues used in one study (Q6XUX3 1-929): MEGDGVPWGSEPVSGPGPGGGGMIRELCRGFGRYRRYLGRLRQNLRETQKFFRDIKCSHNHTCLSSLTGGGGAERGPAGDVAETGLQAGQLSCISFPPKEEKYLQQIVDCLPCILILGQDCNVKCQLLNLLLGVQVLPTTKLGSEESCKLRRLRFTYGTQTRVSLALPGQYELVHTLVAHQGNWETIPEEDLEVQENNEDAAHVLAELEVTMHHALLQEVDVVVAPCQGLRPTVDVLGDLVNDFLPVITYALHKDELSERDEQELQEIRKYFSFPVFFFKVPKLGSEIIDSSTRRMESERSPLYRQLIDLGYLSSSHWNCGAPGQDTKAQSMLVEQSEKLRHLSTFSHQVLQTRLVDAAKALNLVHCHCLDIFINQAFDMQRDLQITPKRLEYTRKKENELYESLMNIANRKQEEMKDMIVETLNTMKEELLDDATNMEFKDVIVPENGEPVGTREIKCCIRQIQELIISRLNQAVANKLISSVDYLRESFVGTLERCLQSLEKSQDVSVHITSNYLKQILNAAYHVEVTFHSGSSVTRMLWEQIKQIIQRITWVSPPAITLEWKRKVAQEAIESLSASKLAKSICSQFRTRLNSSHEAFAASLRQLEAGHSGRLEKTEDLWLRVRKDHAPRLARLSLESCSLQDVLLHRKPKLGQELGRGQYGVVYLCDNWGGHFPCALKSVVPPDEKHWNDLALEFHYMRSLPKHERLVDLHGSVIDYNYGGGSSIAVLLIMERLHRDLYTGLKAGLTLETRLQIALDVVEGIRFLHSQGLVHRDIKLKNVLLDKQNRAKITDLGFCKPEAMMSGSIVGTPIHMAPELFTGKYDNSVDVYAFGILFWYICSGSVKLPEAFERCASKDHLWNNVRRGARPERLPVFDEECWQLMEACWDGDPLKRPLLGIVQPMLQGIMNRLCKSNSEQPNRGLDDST

SMILES | assay | conditions | remaining binding
CNC(=O)[C@@H]1CC[C@@H](n2c(-c3ccc4cnccc4c3)nc3ccc(C(=O)NCc4cccc(C(N)=O)c4)cc32)C1 | binding, competition with immobilised ligand | 1 µM | 100%
CCc1ccccc1C(=O)Nc1n[nH]c2c(C)c(F)c(C3C(C#N)=C(C)N(C)C(C)=C3C#N)cc12 | cell-free assay, competition with immobilised ligand | 1 µM | 95%
Nc1ncc2c(n1)-c1c([nH]c3ccc(C#CC4CC4)cc13)CCCC2 | binding, competition with immobilised ligand | 1 µM | 19%
C=CC(=O)N1CCC(C(=O)NCC(=O)N2CCN(c3nc(-c4cnc(N)nc4C(F)F)nc(N4CCOCC4)n3)CC2)CC1 | binding, competition with immobilised ligand | 1 µM | 72%
O=C(NCCCN1CCOCC1)c1ccc(Nc2ncc(Cl)c(-c3ccc(Cl)s3)n2)cc1 | binding, competition with immobilised ligand | 1 µM | 89%
NS(=O)(=O)c1cc(NC(=O)Cc2ccccc2)ccc1Oc1cccc(Cl)c1 | cell-free assay, competition with immobilised ligand | 1 µM | 83%
CN(c1nccc(-c2cnn3ncccc23)n1)C1CC1 | binding | 1 µM | 98%
CC(C)(O)c1cncc(-c2nc3ccc(F)cc3n2C2CC2)c1 | cell-free assay, competition with immobilised ligand | 1 µM | 100%
CN(C)c1nccc(-c2cnn3ncccc23)n1 | binding | 1 µM | 96%
COc1cnc(Nc2cccc(S(N)(=O)=O)c2)nc1N1CCN(c2ccccc2)C(=O)C1 | binding, competition with immobilised ligand | 1 µM | 89%
O=C(c1ccc(Nc2nccc(-c3cc4ccccc4s3)n2)cc1)N1CCC(N2CCCC2)CC1 | binding, competition with immobilised ligand | 1 µM | 37%
CN1CCN(c2cnc3c(C4CCN(C(=O)c5ccc(OC(F)(F)F)cc5N)CC4)ncnc3c2)CC1 | cell-free assay, competition with immobilised ligand | 1 µM | 100%
CCN1CCN(Cc2ccc(C(=O)Nc3ccc(C)c(Oc4ccc5c(c4)CC(=O)N5)c3)cc2C(F)(F)F)CC1 | binding, competition with immobilised ligand | 1 µM | 100%
O=C(NCc1ncc(C(F)(F)F)cc1Cl)c1ccc2c(c1)C1(CCS(=O)(=O)CC1)[C@@H](C1CC1)N2S(=O)(=O)c1ccc(F)cc1 | cell-free assay, competition with immobilised ligand | 1 µM | 78%
CC1CCCN1c1nccc(-c2cnn3ncccc23)n1 (stereo not shown) | binding | 1 µM | 100%
O=C(c1ccc(Nc2ncc(Cl)c(-c3cc4ccccc4s3)n2)cc1)N1CCC(N2CCCC2)CC1 | binding, competition with immobilised ligand | 1 µM | 32%
c1cnn2ncc(-c3ccnc(N4CCC45COC5)n3)c2c1 | binding | 1 µM | 79%
CN(C)C(=O)Cn1cc(-c2nc(C3(c4ccc(-c5cnc(N)nc5)cc4)CC3)no2)cn1 | cell-free assay, competition with immobilised ligand | 1 µM | 94%
N[C@H]1CCN(c2nccc(-c3cnn4ncccc34)n2)C1 | binding | 1 µM | 100%
O=C(Nc1c[nH]nc1C(=O)NC1CCNCC1)c1cc(F)cc(F)c1 | binding, competition with immobilised ligand | 1 µM | 87%
C[C@@H]1CCN(c2nccc(-c3cnn4ncccc34)n2)C1 | binding | 1 µM | 77%
CNC(=O)c1ccc(Nc2ncc(C(F)(F)F)c(NCc3nccnc3N(C)S(C)(=O)=O)n2)cc1 | cell-free assay, competition with immobilised ligand | 0.1 µM | 87%
